This note sets out measurements from ChEMBL document CHEMBL1130393, “Antitumor agents. 178. Synthesis and biological evaluation of substituted 2-aryl-1,8-naphthyridin-4(1H)-ones as antitumor agents that inhibit tubulin polymerization” (J Med Chem, 1997).

The test system of test [1] is Tumor Cell line. The experiment in a line: In vitro antitumor activity against NCI 's human tumor cell lines. Format: functional. Put shortly: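 Tested in the NCI 60 human tumor cell line in vitro screen. […] The value is calculated from all cell lines tested, as an average log GI50.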
Test [2] addresses Tubulin (Bos taurus) (UniProt Q6B856+Q862L2+Q862F3). The experiment in a line: Inhibition of radiolabeled colchicine binding to tubulin. Format: protein assay. To be noted: concentration not given here. Set-up: concentration or dose not given beside the values. Put shortly:
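Measured by DEAE-cellulose filter binding. The 0.1 mL mixture held bovine brain tubulin 1.0 µM, 1.0 M monosodium glutamate (pH 6.6), 1 mM MgCl2, 0.1 mM GTP, 5.0 µM [3H]colchicine, 5% DMSO and inhibitor at 5.0 µM. It was incubated 20 min at 37 °C, filtered through two DEAE-cellulose papers, washed with water and counted by liquid scintillation.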

Test [3] has as its system Panel breast (Carcinoma cell lines). The experiment in a line: log molar concentration required to cause total growth inhibition of breast tumor cell lines. The note with it: Homo sapiens, read-out: Log TGI (converted). Format: functional. Put shortly: (§1)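 TGI from the NCI 60 human tumor cell line in vitro screen: log of the molar drug concentration causing total growth inhibition, reported for the named cell panel.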

Test [4] relates to CAKI-1. The experiment in a line: in vitro antitumor activity against CAKI-1 tumor cell lines. Format: functional. To be noted: Homo sapiens.
In test [5] the test system is Panel CNS (Carcinoma cell lines). The experiment in a line: log molar concentration required to cause total growth inhibition of CNS cancer cell lines. To be noted: Homo sapiens, read-out: Log TGI (converted). Format: functional. Summed up: as §1
Test [6] has as its system Panel colon (Carcinoma cell lines). The experiment in a line: log molar concentration required to cause total growth inhibition of colon tumor cell lines. Format: functional. To be noted: Homo sapiens, read-out: Log TGI (converted). Put shortly:
as §1

In test [7] the test system is HCT-116. The experiment in a line: in vitro antitumor activity against HCT116 tumor cell lines. Format: functional. The note with it: Homo sapiens.
The subject of test [8] is HL-60. Briefly: in vitro antitumor activity against HL-60(TB) tumor cell lines. Format: functional. To be noted: Homo sapiens.
Test [9] deals with Tumor Cell line. Briefly: in vitro antitumor activity against NCI 's human tumor cell lines. Format: functional. To be noted: read-out: Average log GI50 (converted). Summed up:
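NCI in vitro screen of 60 human tumor cell lines. […] The value is calculated from all cell lines tested.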

Test [10] relates to MDA-MB-435. Briefly: in vitro antitumor activity against MAD-MB-435NCI 's human tumor cell lines. Format: functional.
In test [11] the test system is Tumor Cell line. Briefly: log molar concentration required to cause total growth inhibition of leukemic tumor cell lines. Format: functional. The note with it: Homo sapiens, read-out: Log TGI (converted). Put shortly: as §1
The test system of test [12] is MDA-N. Briefly: in vitro antitumor activity against MDA-N tumor cell lines. To be noted: Homo sapiens. Format: functional.
For test [13], the system named is Melanoma tumor cell line. Briefly: log molar concentration required to cause total growth inhibition of melanomic tumor cell lines. Format: functional. To be noted: Homo sapiens, read-out: Log TGI (converted). Summed up: as §1
Test [14] deals with NCI-H460. Briefly: in vitro antitumor activity against NCI-H460 tumor cell lines. Format: functional. To be noted: Homo sapiens.
The test system of test [15] is OVCAR-3. Briefly: in vitro antitumor activity against OVCAR-3 tumor cell lines. Format: functional. To be noted: Homo sapiens.
The test system of test [16] is NSCLC. The experiment in a line: log molar concentration required to cause total growth inhibition of non-small cell lung tumor cell lines. Format: functional. The note with it: Homo sapiens, read-out: Log TGI (converted). Summed up:
as §1

Test [17] concerns PC-3. Briefly: in vitro antitumor activity against PC-3 tumor cell lines. Format: functional. The note with it: Homo sapiens.
The subject of test [18] is Panel prostate (Carcinoma cell lines). The experiment in a line: log molar concentration required to cause total growth inhibition of prostate tumor cell lines. Format: functional. To be noted: Homo sapiens, read-out: Log TGI (converted). Summed up: as §1
Test [19] concerns Panel renal (Carcinoma cell lines). Briefly: log molar concentration required to cause total growth inhibition of renal tumor cell lines. Format: functional. To be noted: Homo sapiens, read-out: Log TGI (converted). Put shortly:
as §1

Test [20] relates to SF-295. Briefly: in vitro antitumor activity against SF-295 tumor cell lines. Format: functional. The note with it: Homo sapiens.
Test [21] has as its system SK-MEL-5. Briefly: in vitro antitumor activity against SK-MEL-5 tumor cell lines. Format: functional. To be noted: Homo sapiens.
The test system of test [22] is U-251. Briefly: in vitro antitumor activity against U-251 tumor cell lines. Format: functional. The note with it: Homo sapiens.
Test [23] deals with Tubulin (Bos taurus, UniProt Q6B856+Q862L2+Q862F3). The experiment in a line: Inhibition of tubulin polymerization. Format: functional.
Test [24] has as its system Tumor Cell line. Briefly: log molar concentration required to cause total growth inhibition of NCI 's human tumor cell lines. The note with it: read-out: Log TGI (converted). Format: functional. Summed up:
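NCI 60 human tumor cell line in vitro screen. TGI is the log molar concentration giving total growth inhibition, calculated from all cell lines tested.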

Test [25] deals with Panel ovarian (Carcinoma cell lines). The experiment in a line: log molar concentration required to cause total growth inhibition of ovarian tumor cell lines. The note with it: Homo sapiens, read-out: Log TGI (converted). Format: functional. Summed up: as §1

What is called inhibition is the percentage by which the read-out fell short of the control. By TGI is commonly meant the concentration at which net growth stops. What is called GI50 is the concentration giving 50% growth inhibition. As usually defined, the IC50 is the midpoint of a concentration-inhibition curve.

As to `COc1cc([C@@H]2c3cc4c(cc3[C@H](O)[C@H]3COC(=O)[C@H]23)OCO4)cc(OC)c1OC` [PODOFILOX], the “average log GI50” value in [1] is recorded as -7.54 M. Further, the inhibition in [2] came to 76%.
As to `Oc1cc(-c2cccc(Cl)c2)nc2ncccc12`, the TGI was 1.17 µM in test [3]; 16.6 µM in test [5]; 16.2 µM in test [6]; 38.9 µM in [11]; 97.7 µM in [13]; 85.1 µM in test [16]. The TGI was 2.63 µM in [18], 49 µM in test [19], 24 µM in [24] and 31.6 µM in test [25]. For the same compound, the GI50 in [4] is 0.0562 µM; in test [7], 0.0288 µM; in test [8], 0.0105 µM; in test [9] it was 0.229 µM; in test [10] it was under 0.01 µM; in [12] it was 0.0174 µM. Also, the GI50 is 0.0871 µM in test [14]; 0.0457 µM in test [15]; 0.0224 µM in test [17]; 0.0631 µM in [20]; 0.0525 µM in [21]; 0.145 µM in test [22]. Also, in [23], the IC50 worked out at 1.5 µM.
